Laboratory results taken from ChEMBL document CHEMBL1145471, “Small molecule regulators of autophagy identified by an image-based high-throughput screen” (Proc Natl Acad Sci U S A, 2007).
Blank lines part the entries; values can stand above or below the compound they belong to. Active and inactive are the calls of the source. The calls are words filed in the database; no cut-off is given here.

Assays:
H4 [1] = experiment: Increase in light chain 3-GFP+ autophagosome vesicle area per cell in human H4 cells at 4.3 uM after 24 hrs by high throughput fluorescence microscopy relative to control; type: functional
Procedure, shortened: (§1)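 H4 cells stably expressing LC3-GFP, seeded in 96-well plates and exposed to compound for 24 h; screening concentrations were 3–12 μM, with rapamycin 0.22 μM and bafilomycin A1 0.40 μM. Cells fixed in 4% paraformaldehyde and stained with 3 μg/ml DAPI. Number, size and intensity of LC3-GFP spots measured by high-throughput fluorescence microscopy and expressed as percent of DMSO-treated wells. Rapamycin was the positive control. Triplicate wells, mean ± SD; experiments repeated three times.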

H4 [2] = experiment: Increase in light chain 3-GFP+ autophagosome vesicle intensity per cell in human H4 cells at 4.3 uM after 24 hrs by high throughput fluorescence microscopy relative to control; type: functional
Procedure, shortened: (§2)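 H4 cells stably expressing LC3-GFP were grown in DMEM with 10% FBS and 2 mM L-glutamine at 37°C, 5% CO2. They were exposed to each compound for 24 h, with DMSO as negative and rapamycin as positive control. Cells were then fixed in 4% paraformaldehyde and stained with 3 μg/ml DAPI. High-throughput fluorescence imaging scored LC3-GFP spot number, size and intensity, expressed relative to DMSO. Mean ± SD of triplicates; experiments repeated three times.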

H4 [3] = experiment: Induction of light chain 3-GFP level in human H4 cells at 4.3 uM after 24 hrs by high throughput fluorescence microscopy relative to control; type: functional
Procedure, shortened: (§3)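 H4 cells stably expressing LC3-GFP, grown in DMEM with 10% FBS, penicillin/streptomycin and 2 mM L-glutamine at 37°C, 5% CO2. Cells were seeded in 96-well plates and exposed to library compounds at 3–12 μM for 24 h, then fixed in 4% paraformaldehyde and stained with 3 μg/ml DAPI. LC3-GFP spot number, size and intensity were measured by high-throughput fluorescence microscopy and expressed relative to DMSO. Triplicates, mean ± SD.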

H4 [4] = experiment: Increase in light chain 3-GFP+ autophagosome vesicle number per cell in human H4 cells at 4.3 uM after 24 hrs by high throughput fluorescence microscopy relative to control; type: functional; procedure, shortened: as §2
[5] = target: Serine/threonine-protein kinase mTOR (Homo sapiens, UniProt P42345); experiment: Effect on mTOR phosphorylation in human H4 cells at 3.9 uM after 4 hrs; type: cell-based
Procedure, shortened: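 H4 cells exposed to compound for 4 h. Lysates analysed by Western blot with anti-phospho and anti-total mTOR antibodies, with actin as loading control. Rapamycin served as reference.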

H4 [6] = experiment: Increase in long-lived protein degradation in human H4 cells after 24 hrs relative to control; type: functional; set-up: concentration or dose not given beside the values
H4 [7] = experiment: Increase in ratio of light chain 3 subunit 2 to light chain 3 subunit 1 in human H4 cells at 3.9 uM after 4 hrs by Western blot; type: functional, cell-based
Procedure, shortened: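 H4 cells were treated with each compound for 4 h, then lysed. Lysates were immunoblotted with anti-LC3 antibody, with actin as loading control. LC3II and LC3I bands were compared as an LC3II/LC3I ratio.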

H4 [8] = experiment: Increase in FYVE-RFP+ vesicle intensity per cell in human H4 cells after 4 hrs relative to control; type: functional; set-up: concentration or dose not given beside the values
Procedure, shortened: (§4)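 H4 cells stably expressing FYVE-RFP (H4-FYVE), grown in DMEM with 10% FBS, penicillin/streptomycin and 2 mM L-glutamine at 37°C, 5% CO2, seeded in 96-well plates and exposed to compound. Fixed in 4% paraformaldehyde, nuclei stained with 3 μg/ml DAPI, FYVE-RFP+ vesicles quantified by high-throughput fluorescence microscopy against DMSO control. Triplicate wells, mean ± SD.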

H4 [9] = experiment: Increase in FYVE-RFP+ vesicle intensity per cell in human H4 cells after 2 hrs relative to control; type: functional; set-up: concentration or dose not given beside the values; procedure, shortened: as §4
H4 [10] = experiment: Increase in long-lived protein degradation in human H4 cells after 1 hr relative to control; type: functional; set-up: concentration or dose not given beside the values
H4 [11] = experiment: Reduction of poly(Q) level in human H4 cells expressing EGFP-Q79-HA after 24 hrs; type: functional, cell-based
Procedure, shortened: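 H4 cells were transiently transfected with an EGFP-Q79-HA expression vector. The medium was replaced 6 h after transfection and compounds were added. Poly(Q) was detected with anti-HA antibody.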

H4 [12] = experiment: Increase in FYVE-RFP+ vesicle intensity per cell in human H4 cells after 8 hrs relative to control; type: functional; set-up: concentration or dose not given beside the values; procedure, shortened: as §4
H4 [13] = experiment: Induction of light chain 3-GFP level in human H4 cells at 3.9 uM after 24 hrs by high throughput fluorescence microscopy relative to control; type: functional
Procedure, shortened: (§5)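 H4 cells stably expressing LC3-GFP, kept in DMEM/10% FBS at 37°C, 5% CO2, were seeded in 96-well plates and exposed to compound for 24 h. Cells were then fixed in 4% paraformaldehyde and stained with 3 μg/ml DAPI. Automated fluorescence microscopy scored the number, size and intensity of LC3-GFP spots. Values are percent of DMSO wells, in triplicate, mean ± SD. Rapamycin served as positive control.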

H4 [14] = experiment: Increase in light chain 3-GFP+ autophagosome vesicle number per cell in human H4 cells at 3.9 uM after 24 hrs by high throughput fluorescence microscopy relative to control; type: functional; procedure, shortened: as §5
H4 [15] = experiment: Increase in light chain 3-GFP+ autophagosome vesicle area per cell in human H4 cells at 3.9 uM after 24 hrs by high throughput fluorescence microscopy relative to control; type: functional
Procedure, shortened: (§6)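 H4 cells stably expressing LC3-GFP, seeded in 96-well plates and exposed to compound for 24 h; fixed in 4% paraformaldehyde, nuclei stained with 3 μg/ml DAPI. Automated fluorescence microscopy scored number, size and intensity of LC3-GFP spots; values expressed relative to DMSO-treated wells, rapamycin positive control. Triplicate wells, mean ± SD; experiments repeated three times.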

H4 [16] = experiment: Increase in long-lived protein degradation in human H4 cells after 2 hrs relative to control; type: functional; set-up: concentration or dose not given beside the values
H4 [17] = experiment: Increase in long-lived protein degradation in human H4 cells after 4 hrs relative to control; type: functional; set-up: concentration or dose not given beside the values
H4 [18] = experiment: Increase in light chain 3-GFP+ autophagosome vesicle intensity per cell in human H4 cells at 3.9 uM after 24 hrs by high throughput fluorescence microscopy relative to control; type: functional; procedure, shortened: as §6
H4 [19] = experiment: Induction of light chain 3-GFP level in human H4 cells at 4.5 uM after 24 hrs by high throughput fluorescence microscopy relative to control; type: functional; procedure, shortened: as §3
H4 [20] = experiment: Decrease in FYVE-RFP+ vesicle intensity per cell in human H4 cells after 4 hrs relative to control; type: functional; set-up: concentration or dose not given beside the values; procedure, shortened: as §4
H4 [21] = experiment: Decrease in FYVE-RFP+ vesicle intensity per cell in human H4 cells after 2 hrs relative to control; type: functional; set-up: concentration or dose not given beside the values; procedure, shortened: as §4
H4 [22] = experiment: Decrease in FYVE-RFP+ vesicle intensity per cell in human H4 cells after 8 hrs relative to control; type: functional; set-up: concentration or dose not given beside the values; procedure, shortened: as §4
H4 [23] = experiment: Increase in light chain 3-GFP+ autophagosome vesicle area per cell in human H4 cells at 4.5 uM after 24 hrs by high throughput fluorescence microscopy relative to control; type: functional; procedure, shortened: as §1
H4 [24] = experiment: Increase in light chain 3-GFP+ autophagosome vesicle number per cell in human H4 cells at 4.5 uM after 24 hrs by high throughput fluorescence microscopy relative to control; type: functional; procedure, shortened: as §2
H4 [25] = experiment: Increase in light chain 3-GFP+ autophagosome vesicle intensity per cell in human H4 cells at 4.5 uM after 24 hrs by high throughput fluorescence microscopy relative to control; type: functional; procedure, shortened: as §2
H4 [26] = experiment: Increase in light chain 3-GFP+ autophagosome vesicle intensity per cell in human H4 cells at 6.1 uM after 24 hrs by high throughput fluorescence microscopy relative to control; type: functional; procedure, shortened: as §6
H4 [27] = experiment: Increase in light chain 3-GFP+ autophagosome vesicle area per cell in human H4 cells at 3.8 uM after 24 hrs by high throughput fluorescence microscopy relative to control; type: functional; procedure, shortened: as §6
H4 [28] = experiment: Increase in light chain 3-GFP+ autophagosome vesicle number per cell in human H4 cells at 6.1 uM after 24 hrs by high throughput fluorescence microscopy relative to control; type: functional; procedure, shortened: as §5
H4 [29] = experiment: Induction of light chain 3-GFP level in human H4 cells at 6.1 uM after 24 hrs by high throughput fluorescence microscopy relative to control; type: functional; procedure, shortened: as §5
H4 [30] = experiment: Increase in light chain 3-GFP+ autophagosome vesicle intensity per cell in human H4 cells at 4.8 uM after 24 hrs by high throughput fluorescence microscopy relative to control; type: functional; procedure, shortened: as §6
H4 [31] = experiment: Increase in light chain 3-GFP+ autophagosome vesicle number per cell in human H4 cells at 4.8 uM after 24 hrs by high throughput fluorescence microscopy relative to control; type: functional; procedure, shortened: as §5
H4 [32] = experiment: Induction of light chain 3-GFP level in human H4 cells at 4.8 uM after 24 hrs by high throughput fluorescence microscopy relative to control; type: functional; procedure, shortened: as §5
H4 [33] = experiment: Increase in light chain 3-GFP+ autophagosome vesicle area per cell in human H4 cells at 4.8 uM after 24 hrs by high throughput fluorescence microscopy relative to control; type: functional; procedure, shortened: as §6

SMILES: COc1cc([C@@H]2c3cc4c(cc3[C@@H](O[C@@H]3O[C@@H]5CO[C@@H](C)O[C@H]5[C@H](O)[C@H]3O)[C@H]3COC(=O)[C@H]23)OCO4)cc(OC)c1O [ETOPOSIDE]
Activity (H4 [1]): 306.93%
Activity (H4 [2]): 335.9%
Activity (H4 [3]): 48.17%
Activity (H4 [4]): 275.6%

Activity [5]: inactive
SMILES: COC(=O)C1=C(C)NC(C)=C(C(=O)OCCCN2CCC(c3ccccc3)(c3ccccc3)CC2)[C@H]1c1cccc([N+](=O)[O-])c1 [NIGULDIPINE]
Activity (H4 [6]): 117.85%
Activity (H4 [7]): Active
Activity (H4 [8]): 148.26%
Activity (H4 [9]): 147.18%
Activity (H4 [10]): 71.65%
Activity (H4 [11]): Dose-dependent effect
Activity (H4 [12]): 125.53%
Activity (H4 [13]): 132.78%
Activity (H4 [14]): 282.89%
Activity (H4 [15]): 405.33%
Activity (H4 [16]): 107.42%
Activity (H4 [17]): 105.68%
Activity (H4 [18]): 777.92%

SMILES: COC1=C2C[C@@H](C)C[C@H](OC)[C@H](O)[C@@H](C)/C=C(\C)[C@H](OC(N)=O)[C@@H](OC)/C=C\C=C(/C)C(=O)NC(=CC1=O)C2=O [GELDANAMYCIN]
Activity (H4 [6]): 72.93%
Activity (H4 [10]): 87.25%
Activity (H4 [19]): 81.41%
Activity (H4 [20]): 41.33%
Activity (H4 [21]): 35.18%
Activity (H4 [22]): 39.26%
Activity (H4 [23]): 398.91%
Activity (H4 [24]): 313.52%
Activity (H4 [16]): 74.67%
Activity (H4 [17]): 87.795%
Activity (H4 [25]): 546.8%

SMILES: C=CCNC1=C2C[C@@H](C)C[C@H](OC)[C@H](O)[C@@H](C)/C=C(\C)[C@H](OC(N)=O)[C@@H](OC)/C=C\C=C(/C)C(=O)NC(=CC1=O)C2=O [TANESPIMYCIN]
Activity (H4 [1]): 364.98%
Activity (H4 [2]): 385.49%
Activity (H4 [3]): 66.89%
Activity (H4 [4]): 293.36%

SMILES: CN(C)CCCn1cc(C2=C(c3c[nH]c4ccccc34)C(=O)NC2=O)c2ccccc21 [GF-109203]
Activity (H4 [26]): 211.81%
Activity (H4 [27]): 208.08%
Activity (H4 [28]): 198.94%
Activity (H4 [29]): 47.77%

SMILES: Cn1cc(C2=C(c3cn(CCCSC(=N)N)c4ccccc34)C(=O)NC2=O)c2ccccc21 [BISINDOLYLMALEIMIDE IX]
Activity (H4 [19]): 50.58%
Activity (H4 [23]): 190.1%
Activity (H4 [24]): 190.07%
Activity (H4 [25]): 240.67%

SMILES: CNc1ccc2oc(C[C@@H]3OC4(CC[C@@H]3C)O[C@H]([C@@H](C)C(=O)c3ccc[nH]3)[C@H](C)C[C@H]4C)nc2c1C(=O)O (stereo not given in full)
Activity (H4 [30]): 15083%
Activity (H4 [31]): 181.04%
Activity (H4 [32]): 49.3%
Activity (H4 [33]): 172.66%
